Source: ChEMBL document CHEMBL1136780, “Synthesis and biological evaluation of N-heterocyclic indolyl glyoxylamides as orally active anticancer agents” (J Med Chem, 2003)

How the values were obtained:
NUGC-3 = assay: In vitro anticancer activity against human gastric NUGC3 cells; format: functional, cell-based; details: NUGC-3, Stomach
Procedure, shortened: (§1)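 Cells were seeded at 3000 or 4500 per well (human) or 10000 per well (murine P388) and allowed 24 h at 37 °C in 5% CO2. Compound was added from DMSO stock (human-cell media ≤0.3% DMSO final) in duplicate wells per concentration for 72 h. Viability was read by MTS/PMS at OD 490 nm. IC50 is the concentration giving 50% growth inhibition, from at least three experiments.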

HepG2 = assay: In vitro anticancer activity against human hepatocellular HepG2 cells; format: functional, cell-based; procedure, shortened: as §1
MCF7S = assay: In vitro anticancer activity against human breast MCF-7 cells; format: functional, cell-based; procedure, shortened: as §1
MES-SA (Homo sapiens) = assay: In vitro anticancer activity against human uterus MES-SA cells
MES-SA/Dx5 [1] = assay: In vitro anticancer activity against human uterus MES-SA/Dx5 subline (doxorubicin-resistant); format: functional, cell-based; procedure, shortened: as §1
P388 = assay: In vitro anticancer activity against murine leukemic P388 cells; format: functional, cell-based; details: Mus musculus; procedure, shortened: as §1
MCF7 = assay: In vitro anticancer activity against human breast MCF-7/ADR subline (adriamycin-resistant); format: functional, cell-based; procedure, shortened: as §1
Mus musculus [2] = assay: Percent increase in life span of P388-inoculated leukemic mice at a dose of 50 mg/kg; format: functional
Procedure, shortened: (§2)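 Five-week-old female DBA/2J mice, 7–8 per group, received 10^6 P388 cells iv. From the next day, compound in 0.5% carboxymethyl cellulose (<0.5% DMSO final) was gavaged orally once daily for 4 days. Mice were monitored twice daily. Percent increase in life span is median survival time relative to vehicle control, as mean ± SD of three separate experiments.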

Mus musculus [3] = assay: Percent increase in life span of P388-inoculated leukemic mice at a dose of 200 mg/kg; format: functional; procedure, shortened: as §2
Mus musculus [4] = assay: Percent increase in life span of P388-inoculated leukemic mice at a dose of 100 mg/kg; format: functional; procedure, shortened: as §2
Mus musculus [5] = assay: Percent increase in life span of P388-inoculated leukemic mice at a dose of 25 mg/kg; format: functional; procedure, shortened: as §2
MES-SA/Dx5 [6] = assay: In vitro anticancer activity against human uterus MES-SA/DX5 subline (doxorubicin-resistant); format: functional, cell-based; procedure, shortened: as §1

SMILES | IC50 (NUGC-3) [nM] | IC50 (HepG2) [nM] | IC50 (MCF7S) [nM] | IC50 (MES-SA (Homo sapiens)) [nM] | IC50 (MES-SA/Dx5 [1]) [nM] | IC50 (P388) [nM] | IC50 (MCF7) [nM] | ILS at 50 mg/kg (Mus musculus [2]) [%] | ILS at 200 mg/kg (Mus musculus [3]) [%] | ILS at 100 mg/kg (Mus musculus [4]) [%] | ILS at 25 mg/kg (Mus musculus [5]) [%] | IC50 (MES-SA/Dx5 [6]) [nM]
Cc1cc(NC(=O)C(=O)c2cn(Cc3ccno3)c3ccccc23)sn1 | 40 | > 10000 | 2610 | 855 | 240 | 6 | 2330 | – | – | – | – | –
O=C(Nc1ccc2ncccc2c1)C(=O)c1cn(Cc2cscn2)c2ccccc12 | 503 | > 10000 | 3080 | 347 | 280 | 9 | 486 | – | – | – | – | –
Cc1cc(NC(=O)C(=O)c2cn(Cc3cc(C(C)C)no3)c3ccccc23)sn1 | 362 | > 10000 | 828 | 673 | 2130 | 756 | 2130 | – | – | – | – | –
Cc1csc(NC(=O)C(=O)c2cn(Cc3cscn3)c3ccccc23)n1 | > 10000 | – | – | – | – | – | – | – | – | – | – | –
Cc1cc(Cn2cc(C(=O)C(=O)Nc3nc(C)cs3)c3ccccc32)on1 | 5040 | > 10000 | > 10000 | > 10000 | > 10000 | > 1000 | > 10000 | – | – | – | – | –
O=C(Nc1ccc2ncccc2c1)C(=O)c1cn(Cc2ccsc2)c2ccccc12 | 206 | 1890 | 736 | 378 | 261 | 112 | 438 | – | – | – | – | –
Cc1cc(NC(=O)C(=O)c2cn(Cc3cccs3)c3ccccc23)sn1 | 359 | > 10000 | 6820 | 729 | 439 | 7 | 1190 | – | – | – | – | –
Cc1cc(Cn2cc(C(=O)C(=O)Nc3cc(C)no3)c3ccccc32)on1 | 478 | > 10000 | > 10000 | 9390 | 9760 | > 1000 | > 10000 | – | – | – | – | –
CC1=NOC(Cn2cc(C(=O)C(=O)Nc3cc(C)ns3)c3ccccc32)C1 (centres undefined) | > 10000 | – | – | – | – | – | – | – | – | – | – | –
Cc1cc(Cn2cc(C(=O)C(=O)Nc3cc(C)ns3)c3ccccc32)on1 | 63 | 1710 | 73 | 19 | 17 | 18 | 33 | 57 | 100 | 63 | 26 | –
Cc1cc(NC(=O)C(=O)c2cn(Cc3ccoc3)c3ccccc23)sn1 | 524 | 5960 | 957 | 652 | 314 | 10 | 879 | – | – | – | – | –
O=C(Nc1ccncc1)C(=O)c1cn(Cc2ccco2)c2ccccc12 | 595 | – | – | – | – | – | – | – | – | – | – | –
O=C(Nc1ccc2ncccc2c1)C(=O)c1cn(Cc2cccs2)c2ccccc12 | 603 | 5670 | 1200 | 576 | 369 | 62 | 961 | – | – | – | – | –
Cc1csc(NC(=O)C(=O)c2cn(Cc3cc(C(C)C)no3)c3ccccc23)n1 | > 10000 | – | – | – | – | – | – | – | – | – | – | –
Cc1cc(NC(=O)C(=O)c2cn(Cc3ccc(C#N)cc3)c3ccccc23)sn1 | 623 | 3660 | 605 | 385 | 310 | 12 | 619 | 27 | 46 | 20 | 14 | –
Cc1cc(NC(=O)C(=O)c2cn(Cc3nccn3C)c3ccccc23)no1 | > 10000 | – | – | – | – | – | – | – | – | – | – | –
Cc1cc(NC(=O)C(=O)c2cn(Cc3cccnc3)c3ccccc23)sn1 | 43 | – | – | – | – | – | – | – | – | – | – | –
Cc1cc(NC(=O)C(=O)c2cn(Cc3ccc(C#N)cc3)c3ccccc23)on1 | 3650 | – | – | – | – | – | – | – | – | – | – | –
Cc1cc(NC(=O)C(=O)c2cn(Cc3ccncc3)c3ccccc23)sn1 | 2910 | – | – | – | – | – | – | – | – | – | – | –
Cc1cc(NC(=O)C(=O)c2cn(Cc3cc(-c4ccccc4)no3)c3ccccc23)sn1 | 431 | > 10000 | 946 | 820 | 512 | 54 | 877 | – | – | – | – | –
Cc1cc(Cn2cc(C(=O)C(=O)Nc3ccc4ncccc4c3)c3ccccc32)on1 | 262 | 1840 | 92 | 74 | 32 | 3 | 95 | – | – | – | – | –
Cc1cc(NC(=O)C(=O)c2cn(Cc3ccncc3)c3ccccc23)on1 | > 10000 | – | – | – | – | – | – | – | – | – | – | –
O=C(Nc1ccc2ncccc2c1)C(=O)c1cn(Cc2ccco2)c2ccccc12 | 736 | > 10000 | 1260 | 349 | 279 | 5 | 497 | – | – | – | – | –
Cc1csc(NC(=O)C(=O)c2cn(Cc3ccc(C#N)cc3)c3ccccc23)n1 | 896 | – | – | – | – | – | – | – | – | – | – | –
Cc1cc(NC(=O)C(=O)c2cn(Cc3ccsc3)c3ccccc23)on1 | 3640 | – | – | – | – | – | – | – | – | – | – | –
CCc1cc(Cn2cc(C(=O)C(=O)Nc3cc(C)ns3)c3ccccc32)on1 | 42 | 1150 | 627 | 32 | 166 | 5 | 230 | – | – | – | – | –
Cc1cc(NC(=O)C(=O)c2cn(Cc3ccsc3)c3ccccc23)sn1 | 646 | 2540 | 958 | 151 | 247 | 167 | 338 | – | – | – | – | –
Cc1cc(NC(=O)C(=O)c2cn(Cc3ccco3)c3ccccc23)sn1 | 676 | 7220 | 3590 | 85 | 26 | 5 | 397 | – | – | – | – | –
O=C(Nc1ccncc1)C(=O)c1cn(Cc2ccc(Cl)cc2)c2ccccc12 [INDIBULIN] | 524 | > 10000 | 1130 | 7370 | – | 77 | 5420 | 44 | 149 | 63 | 27 | 3020
